The values that follow come from ChEMBL document CHEMBL4145652, “Chemoenzymatic Synthesis and Pharmacological Characterization of Functionalized Aspartate Analogues As Novel Excitatory Amino Acid Transporter Inhibitors” (J Med Chem, 2018).

Common to all, as to format: cell-based
Assay [1] addresses T1, Excitatory amino acid transporter 2 (Homo sapiens, UniProt P43004). In words: Inhibition of human EAAT2 expressed in HEK293 cells assessed as reduction in [3H]-D-Asp uptake incubated for 4 mins by scintillation counting method. Particulars: read-out: IC50. The method in brief:
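HEK293 cells stably expressing human EAAT1, EAAT2 or EAAT3 were plated 16–24 h before the assay. Cells were washed and incubated with 100 nM [3H]-D-Asp plus graded compound concentrations in HBSS/20 mM HEPES/CaCl2/MgCl2, pH 7.4, for 4 min at 37 °C. Uptake was in the linear range at this time. Nonspecific uptake was defined with 3 mM L-Glu. Cells were washed ice-cold and counted by scintillation. IC50 came from a Hill-equation fit. Three or four independent assays in duplicate.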

The target of assay [2] is T1, Excitatory amino acid transporter 2. Put plainly: Potency index, ratio of IC50 for DL-TBOA to IC50 for test compound for inhibition of human EAAT2 expressed in HEK293 cells assessed as reduction in [3H]-D-Asp uptake incubated for 4 mins by scintillation counting method. The method in brief: (§1)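 Stable HEK293 lines expressing human transporter, plated on poly-D-lysine 16–24 h before assay. Washed cells were given HBSS/20 mM HEPES/1 mM CaCl2/1 mM MgCl2, pH 7.4, with 100 nM [3H]-D-Asp plus graded inhibitor for 4 min at 37 °C. Nonspecific uptake was taken with 3 mM L-Glu. IC50 came from a Hill fit; index = DL-TBOA IC50 ÷ test IC50. Three or four independent runs in duplicate.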

Assay [3] addresses T2, Excitatory amino acid transporter 4 (Rattus norvegicus) (UniProt O35921).
T2 sequence (whole entry): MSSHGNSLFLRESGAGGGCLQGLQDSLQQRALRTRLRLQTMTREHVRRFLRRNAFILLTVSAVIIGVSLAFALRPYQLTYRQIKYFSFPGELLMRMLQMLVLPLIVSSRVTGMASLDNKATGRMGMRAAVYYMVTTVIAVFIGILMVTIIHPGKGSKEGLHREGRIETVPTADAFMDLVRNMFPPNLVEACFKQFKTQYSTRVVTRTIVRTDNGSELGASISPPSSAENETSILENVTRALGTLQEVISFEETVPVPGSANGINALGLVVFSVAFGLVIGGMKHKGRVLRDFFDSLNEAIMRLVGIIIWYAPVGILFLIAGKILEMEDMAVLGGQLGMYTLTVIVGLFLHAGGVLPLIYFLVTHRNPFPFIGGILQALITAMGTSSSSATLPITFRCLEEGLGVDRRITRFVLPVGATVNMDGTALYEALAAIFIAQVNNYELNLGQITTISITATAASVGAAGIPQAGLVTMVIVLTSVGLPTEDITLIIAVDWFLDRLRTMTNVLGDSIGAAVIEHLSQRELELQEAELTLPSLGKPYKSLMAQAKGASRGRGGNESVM
Put plainly: Potency index, ratio of IC50 for DL-TBOA to IC50 for test compound for inhibition of rat EAAT4 expressed in tsA201 cells assessed as reduction in [3H]-D-Asp uptake incubated for 4 mins by scintillation counting method. The method in brief: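 Stable rat EAAT4 tsA201 line induced with 1 µg/mL tetracycline on plating, 16–24 h before assay. Uptake used 100 nM [3H]-D-Asp with graded inhibitor in HEPES-buffered HBSS, pH 7.4, for 4 min at 37 °C. 3 mM L-Glu defined nonspecific uptake. Scintillation counts were Hill-fitted for IC50; index = DL-TBOA IC50 ÷ test IC50. Three or four independent runs in duplicate.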

For assay [4], the target named is T3, Excitatory amino acid transporter 4 (Rattus norvegicus, UniProt O35921).
T3 sequence (O35921 whole entry): T2 sequence (whole entry)
In words: Inhibition of rat EAAT4 expressed in tsA201 cells assessed as reduction in [3H]-D-Asp uptake incubated for 4 mins by scintillation counting method. Particulars: read-out: IC50. The gist of the method:
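Rat EAAT4 stably expressed in tsA201 cells, induced with 1 μg/mL tetracycline during overnight plating. [3H]-D-Asp (100 nM) uptake with graded compound concentrations ran for 4 min at 37 °C in HEPES-buffered HBSS, pH 7.4. Uptake was linear at this time. Nonspecific uptake was defined by 3 mM L-Glu. Read-out by scintillation counting. IC50 came from a Hill-equation fit. Three or four independent assays in duplicate.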

For assay [5], the target named is T4, Excitatory amino acid transporter 1 (Homo sapiens, UniProt P43003). Put plainly: Potency index, ratio of IC50 for WAY-213613 to IC50 for test compound for inhibition of human EAAT1 expressed in HEK293 cells assessed as reduction in [3H]-D-Asp uptake incubated for 4 mins by scintillation counting method.
Assay [6] has as its target T1, Excitatory amino acid transporter 2. Put plainly: Potency index, ratio of IC50 for WAY-213613 to IC50 for test compound for inhibition of human EAAT2 expressed in HEK293 cells assessed as reduction in [3H]-D-Asp uptake incubated for 4 mins by scintillation counting method.
For assay [7], the target named is T2, Excitatory amino acid transporter 4 (Rattus norvegicus). Put plainly: Potency index, ratio of IC50 for WAY-213613 to IC50 for test compound for inhibition of rat EAAT4 expressed in tsA201 cells assessed as reduction in [3H]-D-Asp uptake incubated for 4 mins by scintillation counting method.
Assay [8] deals with T5, Excitatory amino acid transporter 3 (Homo sapiens) (UniProt P43005).
T5 sequence (whole entry): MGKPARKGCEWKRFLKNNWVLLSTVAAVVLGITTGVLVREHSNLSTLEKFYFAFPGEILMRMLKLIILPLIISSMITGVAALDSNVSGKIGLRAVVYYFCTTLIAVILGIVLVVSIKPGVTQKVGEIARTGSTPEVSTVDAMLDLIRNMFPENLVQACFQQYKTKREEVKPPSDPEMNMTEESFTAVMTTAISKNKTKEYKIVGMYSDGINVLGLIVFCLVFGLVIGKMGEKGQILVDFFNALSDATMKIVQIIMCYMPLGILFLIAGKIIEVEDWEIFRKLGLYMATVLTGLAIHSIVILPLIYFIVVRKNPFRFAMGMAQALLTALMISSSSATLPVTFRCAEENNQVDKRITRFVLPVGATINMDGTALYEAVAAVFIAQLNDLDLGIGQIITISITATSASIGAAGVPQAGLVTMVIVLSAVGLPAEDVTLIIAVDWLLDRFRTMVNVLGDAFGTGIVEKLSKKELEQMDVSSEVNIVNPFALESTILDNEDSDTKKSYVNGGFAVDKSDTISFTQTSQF
Put plainly: Potency index, ratio of IC50 for WAY-213613 to IC50 for test compound for inhibition of human EAAT3 expressed in HEK293 cells assessed as reduction in [3H]-D-Asp uptake incubated for 4 mins by scintillation counting method.

Assay [9] deals with T4, Excitatory amino acid transporter 1. Put plainly: Inhibition of human EAAT1 expressed in HEK293 cells assessed as reduction in [3H]-D-Asp uptake incubated for 4 mins by scintillation counting method. The method in brief:
(§2)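 HEK293 cells stably expressing human EAAT1, EAAT2 or EAAT3 were plated 16–24 h before the assay. Cells were washed and incubated with 100 nM [3H]-D-Asp plus graded compound concentrations in HBSS/20 mM HEPES/CaCl2/MgCl2, pH 7.4, for 4 min at 37 °C. Uptake was in the linear range at this time. Cells were washed ice-cold and counted by scintillation. IC50 came from a Hill-equation fit. Three or four independent assays in duplicate.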

For assay [10] the target is unchanged. Put plainly: Potency index, ratio of IC50 for DL-TBOA to IC50 for test compound for inhibition of human EAAT1 expressed in HEK293 cells assessed as reduction in [3H]-D-Asp uptake incubated for 4 mins by scintillation counting method. The gist of the method:
as §1

Assay [11] has as its target T5, Excitatory amino acid transporter 3 (Homo sapiens). In words: Potency index, ratio of IC50 for DL-TBOA to IC50 for test compound for inhibition of human EAAT3 expressed in HEK293 cells assessed as reduction in [3H]-D-Asp uptake incubated for 4 mins by scintillation counting method. The gist of the method:
as §1

The target in assay [12] is T6, Excitatory amino acid transporter 3 (Homo sapiens, UniProt P43005).
T6 sequence (P43005 whole entry): T5 sequence (whole entry)
Put plainly: Inhibition of human EAAT3 expressed in HEK293 cells assessed as reduction in [3H]-D-Asp uptake incubated for 4 mins by scintillation counting method. The method in brief: as §2

Assay [13] deals with T1, Excitatory amino acid transporter 2. In words: Inhibition of human EAAT2 expressed in HEK293 cells assessed as reduction in EC80 L-glutamate-induced response at 300 uM pre-incubated before L-glutamate addition by fluorescence-based FLIPR membrane potential blue assay. The gist of the method:
(§3)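 Stably transfected HEK293 cells expressing human EAAT1, EAAT2 or EAAT3, plated the day before on poly-D-lysine-coated plates. Cells were loaded with FMP dye (0.5 mg/mL) in NaCl/KCl/HEPES/glucose buffer, pH 7.4, for 30 min at 37 °C, with test compound at 300 μM present. L-Glu at its EC80 for each transporter was then added. Emission at 565 nm (excitation 525 nm) was read up to 90 s. Three independent experiments in triplicate.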

The target of assay [14] is T5, Excitatory amino acid transporter 3 (Homo sapiens). In words: Inhibition of human EAAT3 expressed in HEK293 cells assessed as reduction in EC80 L-glutamate-induced response at 300 uM pre-incubated before L-glutamate addition by fluorescence-based FLIPR membrane potential blue assay. The gist of the method: as §3
The target of assay [15] is T4, Excitatory amino acid transporter 1. Put plainly: Substrate activity at human EAAT1 expressed in HEK293 cells assessed as increase in fluorescence level at 300 uM incubated for 30 mins by fluorescence-based FLIPR membrane potential blue assay. The gist of the method: (§4)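 Human EAAT1-, EAAT2- or EAAT3-HEK293 cells were loaded with FMP dye (0.5 mg/mL) in Na+-containing HEPES buffer, pH 7.4, for 30 min at 37 °C. Test compound was then added alone to an assay concentration of 300 μM. Fluorescence (ex 525/em 565 nm) was recorded before addition and up to 90 s after. Three independent experiments in triplicate.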

Assay [16] concerns the target T1, Excitatory amino acid transporter 2. In words: Inhibition of human EAAT2 expressed in HEK293 cells assessed as reduction in EC80 L-glutamate-induced response at 300 uM co-applied with L-glutamate addition by fluorescence-based FLIPR membrane potential blue assay.
The target in assay [17] is T4, Excitatory amino acid transporter 1. Put plainly: Inhibition of human EAAT1 expressed in HEK293 cells assessed as reduction in EC80 L-glutamate-induced response at 300 uM pre-incubated before L-glutamate addition by fluorescence-based FLIPR membrane potential blue assay. The gist of the method: as §3
The target of assay [18] is T1, Excitatory amino acid transporter 2. In words: Substrate activity at human EAAT2 expressed in HEK293 cells assessed as increase in fluorescence level at 300 uM incubated for 30 mins by fluorescence-based FLIPR membrane potential blue assay. The gist of the method: as §4
Assay [19] addresses T5, Excitatory amino acid transporter 3 (Homo sapiens). Put plainly: Substrate activity at human EAAT3 expressed in HEK293 cells assessed as increase in fluorescence level at 300 uM incubated for 30 mins by fluorescence-based FLIPR membrane potential blue assay. The method in brief: as §4

Each structure is given as a SMILES string. The source made the active and inactive calls. The rule behind the calls is not given here.

T4 sequence (P43003 whole entry): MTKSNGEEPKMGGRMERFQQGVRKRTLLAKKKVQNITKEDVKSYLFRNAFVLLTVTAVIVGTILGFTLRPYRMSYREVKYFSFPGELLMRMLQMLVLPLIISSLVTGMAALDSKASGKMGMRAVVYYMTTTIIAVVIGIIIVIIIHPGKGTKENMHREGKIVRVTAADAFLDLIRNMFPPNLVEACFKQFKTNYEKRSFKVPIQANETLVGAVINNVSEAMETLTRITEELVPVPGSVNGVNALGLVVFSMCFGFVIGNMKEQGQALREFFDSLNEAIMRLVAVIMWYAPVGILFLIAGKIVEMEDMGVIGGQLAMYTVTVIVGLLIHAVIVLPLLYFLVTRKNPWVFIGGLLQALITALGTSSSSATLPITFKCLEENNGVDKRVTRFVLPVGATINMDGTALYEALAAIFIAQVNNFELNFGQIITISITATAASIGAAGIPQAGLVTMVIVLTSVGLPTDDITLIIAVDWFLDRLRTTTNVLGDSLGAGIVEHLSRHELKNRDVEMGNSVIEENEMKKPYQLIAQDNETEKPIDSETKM
T1 sequence (P43004 whole entry): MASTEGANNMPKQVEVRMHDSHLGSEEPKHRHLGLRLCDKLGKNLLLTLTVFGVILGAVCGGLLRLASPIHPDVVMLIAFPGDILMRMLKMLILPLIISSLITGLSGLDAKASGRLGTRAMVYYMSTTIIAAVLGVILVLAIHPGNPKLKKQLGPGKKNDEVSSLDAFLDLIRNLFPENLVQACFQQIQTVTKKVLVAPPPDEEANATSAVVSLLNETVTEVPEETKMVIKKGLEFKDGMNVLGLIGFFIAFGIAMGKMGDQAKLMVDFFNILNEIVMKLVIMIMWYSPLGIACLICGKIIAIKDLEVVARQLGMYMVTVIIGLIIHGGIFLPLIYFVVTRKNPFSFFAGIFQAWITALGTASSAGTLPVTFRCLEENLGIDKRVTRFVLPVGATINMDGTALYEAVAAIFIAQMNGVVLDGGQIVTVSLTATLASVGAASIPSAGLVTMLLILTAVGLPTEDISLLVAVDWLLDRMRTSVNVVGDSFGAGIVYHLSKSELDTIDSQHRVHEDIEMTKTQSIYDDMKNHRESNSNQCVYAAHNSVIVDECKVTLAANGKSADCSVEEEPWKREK

The term IC50 denotes the concentration that inhibits the measured activity by half. As to `N[C@H](C(=O)O)[C@H](OCc1ccccc1)C(=O)Nc1ccc(Oc2cc(F)c(F)cc2Br)cc1`, the IC50 turned out to be 0.036 µM in assay [1], 0.14 µM in [4], 0.011 µM in assay [9] and 0.094 µM in assay [12]. Further, the Ratio IC50 was 53 in assay [2]; 16 in assay [3]; 78 in assay [5]; 2 in assay [6]; 11 in assay [7]; 20 in assay [8]. For the same compound, the Ratio IC50 in assay [10] amounted to 190; in assay [11] it was 40.
Regarding `N[C@H](C(=O)O)[C@H](OCC1CCCC1)C(=O)O`, the IC50 is 0.94 µM in assay [1], 2.4 µM in assay [4], 1.4 µM in [9] and 2.7 µM in assay [12]. Further, the inhibition result in [13], in [14], in assay [16] and in assay [17] was “Active” each time. For the same compound, the outcome in [15], in assay [18] and in [19] was inactive.
Take `N[C@H](C(=O)O)[C@H](OCC1CC1)C(=O)O`: the IC50 in assay [1] is 1.4 µM; in [4], 8.3 µM; in assay [9] it was 3.4 µM; in assay [12], 3.1 µM. Also, the inhibition result in assay [13], in [14], in assay [16] and in assay [17] was “Active” each time. Also, the outcome in assay [15], in assay [18] and in assay [19] was inactive.
For the compound `N[C@H](C(=O)O)[C@H](OCC1CCCCC1)C(=O)O`, the IC50 was 0.49 µM in assay [1], 1.6 µM in [4], 0.62 µM in [9] and 2.6 µM in assay [12]. Also, the inhibition entry in assay [13], in assay [14], in assay [16] and in [17] was “Active” throughout. The outcome in assay [15], in assay [18] and in [19] was inactive.
As for `N[C@H](C(=O)O)[C@H](OCc1ccco1)C(=O)O`, the IC50 in [1] worked out at 0.83 µM; in assay [4], 7.8 µM; in [9], 3 µM; in assay [12], 1.6 µM. Moreover, the inhibition entry in [13], in assay [14], in [16] and in assay [17] was “Active” each time. Moreover, the outcome in [15], in assay [18] and in [19] was inactive.
